Measured values as given in ChEMBL document CHEMBL1765020, “Synthesis and structure-affinity relationships of novel dibenzylideneacetone derivatives as probes for β-amyloid plaques” (J Med Chem, 2011).

Legend:
[1] = test system: Brain; assay: Ratio of drug uptake in ddY mouse brain at 1 uCi/100 uL, iv after 2 mins to drug uptake in ddY mouse brain at 1 uCi/100 uL, iv after 60 mins; type: ADME, organism-based; conditions: in vivo
Procedure, shortened: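 Normal female ddY mice (5 weeks) received the radiotracer iv, and brain uptake (% ID/g, n = 4) was measured by gamma counting at 2 and 60 min. The index is brain uptake at 2 min divided by brain uptake at 60 min.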

[2] = test system: Brain; assay: Biodistribution in ddY mouse brain at 1 uCi/100 uL, iv after 2 mins by gamma counting; type: ADME, organism-based; conditions: in vivo
Procedure, shortened: (§1)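 Normal female ddY mice (5 weeks, about 20 g; n = 4 per group) received radiotracer iv. Organs were removed and weighed at 2–120 min and counted in a γ-counter. Percent dose per gram of wet tissue was calculated against diluted aliquots of the injected material and reported as mean ± SD.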

[3] = test system: Brain; assay: Biodistribution in ddY mouse brain at 1 uCi/100 uL, iv after 15 mins by gamma counting; type: ADME, organism-based; conditions: in vivo, 0.25 h; procedure, shortened: as §1
[4] = test system: Intestine; assay: Biodistribution in ddY mouse intestine at 1 uCi/100 uL, iv after 15 mins by gamma counting; type: ADME, organism-based; conditions: in vivo, 0.25 h; procedure, shortened: as §1
[5] = test system: Brain; assay: Biodistribution in ddY mouse brain at 1 uCi/100 uL, iv after 120 mins by gamma counting; type: ADME, organism-based; conditions: in vivo, 2 h; procedure, shortened: as §1
[6] = test system: Blood; assay: Biodistribution in ddY mouse blood at 1 uCi/100 uL, iv after 120 mins by gamma counting; type: ADME, organism-based; conditions: in vivo, 2 h; procedure, shortened: as §1
[7] = test system: Thyroid gland; assay: Biodistribution in ddY mouse thyroid at 1 uCi/100 uL, iv after 15 mins by gamma counting; type: ADME, organism-based; conditions: in vivo, 0.25 h
[8] = test system: Kidney; assay: Biodistribution in ddY mouse kidney at 1 uCi/100 uL, iv after 2 mins by gamma counting; type: ADME, organism-based; conditions: in vivo; procedure, shortened: as §1
[9] = Partition coefficient, log D of the compound; type: physicochemical; conditions: octanol/water
Procedure, shortened: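 Radiotracer partitioned between n-octanol and PBS: vortexed 3 min at room temperature, centrifuged 5 min at 3000 rpm. Weighed samples of the octanol (100 μL) and buffer (500 μL) layers were counted. log D is the log of the ratio of counts per gram, octanol versus PBS.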

[10] = test system: Stomach; assay: Biodistribution in ddY mouse stomach at 1 uCi/100 uL, iv after 15 mins by gamma counting; type: ADME, organism-based; conditions: in vivo, 0.25 h
[11] = test system: Heart; assay: Biodistribution in ddY mouse heart at 1 uCi/100 uL, iv after 30 mins by gamma counting; type: ADME, organism-based; conditions: in vivo, 0.5 h; procedure, shortened: as §1
[12] = test system: Brain; assay: Biodistribution in ddY mouse brain at 1 uCi/100 uL, iv after 60 mins by gamma counting; type: ADME, organism-based; conditions: in vivo, 1 h; procedure, shortened: as §1
[13] = test system: Brain; assay: Biodistribution in ddY mouse brain at 1 uCi/100 uL, iv after 30 mins by gamma counting; type: ADME, organism-based; conditions: in vivo, 0.5 h; procedure, shortened: as §1
[14] = test system: Heart; assay: Biodistribution in ddY mouse heart at 1 uCi/100 uL, iv after 2 mins by gamma counting; type: ADME, organism-based; conditions: in vivo; procedure, shortened: as §1
[15] = test system: Heart; assay: Biodistribution in ddY mouse heart at 1 uCi/100 uL, iv after 15 mins by gamma counting; type: ADME, organism-based; conditions: in vivo, 0.25 h; procedure, shortened: as §1
[16] = test system: Kidney; assay: Biodistribution in ddY mouse kidney at 1 uCi/100 uL, iv after 60 mins by gamma counting; type: ADME, organism-based; conditions: in vivo, 1 h
[17] = test system: Intestine; assay: Biodistribution in ddY mouse intestine at 1 uCi/100 uL, iv after 120 mins by gamma counting; type: ADME, organism-based; conditions: in vivo, 2 h; procedure, shortened: as §1
[18] = test system: Kidney; assay: Biodistribution in ddY mouse kidney at 1 uCi/100 uL, iv after 15 mins by gamma counting; type: ADME, organism-based; conditions: in vivo, 0.25 h; procedure, shortened: as §1
[19] = test system: Intestine; assay: Biodistribution in ddY mouse intestine at 1 uCi/100 uL, iv after 2 mins by gamma counting; type: ADME, organism-based; conditions: in vivo; procedure, shortened: as §1
[20] = test system: Heart; assay: Biodistribution in ddY mouse heart at 1 uCi/100 uL, iv after 60 mins by gamma counting; type: ADME, organism-based; conditions: in vivo, 1 h; procedure, shortened: as §1
[21] = test system: Liver; assay: Biodistribution in ddY mouse liver at 1 uCi/100 uL, iv after 120 mins by gamma counting; type: ADME, organism-based; conditions: in vivo, 2 h
[22] = test system: Liver; assay: Biodistribution in ddY mouse liver at 1 uCi/100 uL, iv after 30 mins by gamma counting; type: ADME, organism-based; conditions: in vivo, 0.5 h
[23] = test system: Thyroid gland; assay: Biodistribution in ddY mouse thyroid at 1 uCi/100 uL, iv after 120 mins by gamma counting; type: ADME, organism-based; conditions: in vivo, 2 h
[24] = test system: Heart; assay: Biodistribution in ddY mouse heart at 1 uCi/100 uL, iv after 120 mins by gamma counting; type: ADME, organism-based; conditions: in vivo, 2 h; procedure, shortened: as §1
[25] = test system: Liver; assay: Biodistribution in ddY mouse liver at 1 uCi/100 uL, iv after 15 mins by gamma counting; type: ADME, organism-based; conditions: in vivo, 0.25 h
[26] = test system: Spleen; assay: Biodistribution in ddY mouse spleen at 1 uCi/100 uL, iv after 60 mins by gamma counting; type: ADME, organism-based; conditions: in vivo, 1 h
[27] = test system: Blood; assay: Biodistribution in ddY mouse blood at 1 uCi/100 uL, iv after 15 mins by gamma counting; type: ADME, organism-based; conditions: in vivo, 0.25 h; procedure, shortened: as §1
[28] = test system: Spleen; assay: Biodistribution in ddY mouse spleen at 1 uCi/100 uL, iv after 15 mins by gamma counting; type: ADME, organism-based; conditions: in vivo, 0.25 h
[29] = test system: Spleen; assay: Biodistribution in ddY mouse spleen at 1 uCi/100 uL, iv after 2 mins by gamma counting; type: ADME, organism-based; conditions: in vivo
[30] = test system: Thyroid gland; assay: Biodistribution in ddY mouse thyroid at 1 uCi/100 uL, iv after 60 mins by gamma counting; type: ADME, organism-based; conditions: in vivo, 1 h
[31] = test system: Lung; assay: Biodistribution in ddY mouse lung at 1 uCi/100 uL, iv after 2 mins by gamma counting; type: ADME, organism-based; conditions: in vivo
[32] = test system: Stomach; assay: Biodistribution in ddY mouse stomach at 1 uCi/100 uL, iv after 2 mins by gamma counting; type: ADME, organism-based; conditions: in vivo
[33] = test system: Stomach; assay: Biodistribution in ddY mouse stomach at 1 uCi/100 uL, iv after 30 mins by gamma counting; type: ADME, organism-based; conditions: in vivo, 0.5 h
[34] = test system: Lung; assay: Biodistribution in ddY mouse lung at 1 uCi/100 uL, iv after 30 mins by gamma counting; type: ADME, organism-based; conditions: in vivo, 0.5 h
[35] = test system: Blood; assay: Biodistribution in ddY mouse blood at 1 uCi/100 uL, iv after 30 mins by gamma counting; type: ADME, organism-based; conditions: in vivo, 0.5 h; procedure, shortened: as §1
[36] = test system: Intestine; assay: Biodistribution in ddY mouse intestine at 1 uCi/100 uL, iv after 30 mins by gamma counting; type: ADME, organism-based; conditions: in vivo, 0.5 h; procedure, shortened: as §1
[37] = test system: Liver; assay: Biodistribution in ddY mouse liver at 1 uCi/100 uL, iv after 60 mins by gamma counting; type: ADME, organism-based; conditions: in vivo, 1 h
[38] = test system: Liver; assay: Biodistribution in ddY mouse liver at 1 uCi/100 uL, iv after 2 mins by gamma counting; type: ADME, organism-based; conditions: in vivo
[39] = test system: Stomach; assay: Biodistribution in ddY mouse stomach at 1 uCi/100 uL, iv after 120 mins by gamma counting; type: ADME, organism-based; conditions: in vivo, 2 h
[40] = test system: Thyroid gland; assay: Biodistribution in ddY mouse thyroid at 1 uCi/100 uL, iv after 30 mins by gamma counting; type: ADME, organism-based; conditions: in vivo, 0.5 h
[41] = test system: Lung; assay: Biodistribution in ddY mouse lung at 1 uCi/100 uL, iv after 120 mins by gamma counting; type: ADME, organism-based; conditions: in vivo, 2 h
[42] = test system: Spleen; assay: Biodistribution in ddY mouse spleen at 1 uCi/100 uL, iv after 30 mins by gamma counting; type: ADME, organism-based; conditions: in vivo, 0.5 h
[43] = test system: Blood; assay: Biodistribution in ddY mouse blood at 1 uCi/100 uL, iv after 60 mins by gamma counting; type: ADME, organism-based; conditions: in vivo, 1 h; procedure, shortened: as §1
[44] = test system: Stomach; assay: Biodistribution in ddY mouse stomach at 1 uCi/100 uL, iv after 60 mins by gamma counting; type: ADME, organism-based; conditions: in vivo, 1 h
[45] = test system: Thyroid gland; assay: Biodistribution in ddY mouse thyroid at 1 uCi/100 uL, iv after 2 mins by gamma counting; type: ADME, organism-based; conditions: in vivo
[46] = test system: Blood; assay: Biodistribution in ddY mouse blood at 1 uCi/100 uL, iv after 2 mins by gamma counting; type: ADME, organism-based; conditions: in vivo; procedure, shortened: as §1
[47] = test system: Kidney; assay: Biodistribution in ddY mouse kidney at 1 uCi/100 uL, iv after 120 mins by gamma counting; type: ADME, organism-based; conditions: in vivo, 2 h; procedure, shortened: as §1
[48] = test system: Lung; assay: Biodistribution in ddY mouse lung at 1 uCi/100 uL, iv after 60 mins by gamma counting; type: ADME, organism-based; conditions: in vivo, 1 h
[49] = test system: Kidney; assay: Biodistribution in ddY mouse kidney at 1 uCi/100 uL, iv after 30 mins by gamma counting; type: ADME, organism-based; conditions: in vivo, 0.5 h
[50] = test system: Lung; assay: Biodistribution in ddY mouse lung at 1 uCi/100 uL, iv after 15 mins by gamma counting; type: ADME, organism-based; conditions: in vivo, 0.25 h
[51] = test system: Spleen; assay: Biodistribution in ddY mouse spleen at 1 uCi/100 uL, iv after 120 mins by gamma counting; type: ADME, organism-based; conditions: in vivo, 2 h
[52] = test system: Intestine; assay: Biodistribution in ddY mouse intestine at 1 uCi/100 uL, iv after 60 mins by gamma counting; type: ADME, organism-based; conditions: in vivo, 1 h; procedure, shortened: as §1

For CNc1ccc(/C=C/C(=O)/C=C/c2ccc([125I])cc2)cc1, the Ratio [1] was 6.59, the Drug uptake [2] was 4.68 % ID/g and the Drug uptake [3] was 2.62 % ID/g. The Drug uptake [4] was 10.33 % ID/g, the Drug uptake [5] was 0.54 % ID/g and the Drug uptake [6] was 4.46 % ID/g. For the same compound, the Drug uptake [7] was 28.09 % ID/g, the Drug uptake [8] was 14.73 % ID/g and the logD [9] was 3.55. For the same compound, the Drug uptake [10] was 3.82 % ID/organ, the Drug uptake [11] was 3.29 % ID/g and the Drug uptake [12] was 0.71 % ID/g. The Drug uptake [13] was 1.38 % ID/g, the Drug uptake [14] was 8.11 % ID/g and the Drug uptake [15] was 4.14 % ID/g. The Drug uptake [16] was 10.46 % ID/g, the Drug uptake [17] was 41.29 % ID/g and the Drug uptake [18] was 16.49 % ID/g. It also gave a Drug uptake [19] of 3.53 % ID/g, a Drug uptake [20] of 1.74 % ID/g and a Drug uptake [21] of 27.83 % ID/g. For the same compound, the Drug uptake [22] was 23.88 % ID/g, the Drug uptake [23] was 72.93 % ID/g and the Drug uptake [24] was 1.91 % ID/g. It also gave a Drug uptake [25] of 40.83 % ID/g, a Drug uptake [26] of 1.52 % ID/g and a Drug uptake [27] of 6.02 % ID/g. For the same compound, the Drug uptake [28] was 3.36 % ID/g, the Drug uptake [29] was 4.57 % ID/g and the Drug uptake [30] was 23.96 % ID/g. The Drug uptake [31] was 9.67 % ID/g, the Drug uptake [32] was 3.26 % ID/organ and the Drug uptake [33] was 3.17 % ID/organ. The Drug uptake [34] was 6.18 % ID/g, the Drug uptake [35] was 4.84 % ID/g and the Drug uptake [36] was 13.19 % ID/g. It also gave a Drug uptake [37] of 22.63 % ID/g, a Drug uptake [38] of 39.22 % ID/g and a Drug uptake [39] of 4.49 % ID/organ. For the same compound, the Drug uptake [40] was 27.78 % ID/g, the Drug uptake [41] was 3.9 % ID/g and the Drug uptake [42] was 2.22 % ID/g. The Drug uptake [43] was 3.35 % ID/g, the Drug uptake [44] was 3.34 % ID/organ and the Drug uptake [45] was 18.2 % ID/g. The Drug uptake [46] was 7.48 % ID/g, the Drug uptake [47] was 13.43 % ID/g and the Drug uptake [48] was 3.5 % ID/g. For the same compound, the Drug uptake [49] was 15.54 % ID/g, the Drug uptake [50] was 7.42 % ID/g and the Drug uptake [51] was 1.23 % ID/g. The Drug uptake [52] was 23.62 % ID/g.
